What was measured:
Format in all cases: functional
[1] = Growth inhibition of human M14 cells at 10 uM after 48 hrs by SRB assay relative to control; settings: M14, 48 h, read-out: GI
Outline: (§1)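 NCI 60-cell-line panel, nine tumor subpanels; compounds tested at a single dose of 10 μM in the primary screen.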

[2] = Growth inhibition of human ovarian cancer cells after 48 hrs by SRB assay; settings: Cancer cell lines
Outline: (§2)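 Follow-up NCI panel testing over a 5-log dose range for each cell line. GI50, TGI and LC50 were monitored, with 5-fluorouracil run as the positive control. Values are grouped by tumour subpanel.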

Cancer cell lines [3] = test: Potency index, ratio of 5-fluorouracil GI50 to compound GI50 for human non-small cell lung cancer cells
Outline: (§3)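 GI50 for each cell line came from NCI panel testing over a 5-log dose range, with 5-fluorouracil tested alongside as the reference drug. The index relates the 5-fluorouracil GI50 to the compound GI50 within each tumour subpanel.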

[4] = Growth inhibition of human HCC2998 cells at 10 uM after 48 hrs by SRB assay relative to control; settings: HCC 2998, 48 h, read-out: GI; outline: as §1
[5] = Growth inhibition of human LOXIMVI cells at 10 uM after 48 hrs by SRB assay relative to control; settings: LOX IMVI, read-out: GI; outline: as §1
[6] = Growth inhibition of human PC3 cells at 10 uM after 48 hrs by SRB assay relative to control; settings: PC-3, 48 h, read-out: GI; outline: as §1
[7] = Growth inhibition of human breast cancer cells after 48 hrs by SRB assay; settings: Cancer cell lines; outline: as §2
[8] = Growth inhibition of human SR cells at 10 uM after 48 hrs by SRB assay relative to control; settings: read-out: GI
Outline: (§4)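 Primary screen across the full NCI 60 human tumour cell line panel, which covers nine tumour subpanels. A single dose of 10 μM was applied to each line, and growth was recorded for each cell line.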

Melanoma cell = test: Potency index, ratio of 5-fluorouracil GI50 to compound GI50 for human melanoma cells; outline: as §3
[9] = Growth inhibition of human A549 cells at 10 uM after 48 hrs by SRB assay relative to control; settings: A549, 48 h, read-out: GI; outline: as §1
[10] = Growth inhibition of human 786-0 cells at 10 uM after 48 hrs by SRB assay relative to control; settings: 786-0, 48 h, read-out: GI; outline: as §1
[11] = Growth inhibition of human Caki1 cells at 10 uM after 48 hrs by SRB assay relative to control; settings: CAKI-1, 48 h, read-out: GI; outline: as §1
[12] = Growth inhibition of human HOP92 cells at 10 uM after 48 hrs by SRB assay relative to control; settings: HOP-92, 48 h, read-out: GI; outline: as §1
[13] = Growth inhibition of human MOLT4 cells at 10 uM after 48 hrs by SRB assay relative to control; settings: MOLT-4, 48 h, read-out: GI; outline: as §1
[14] = Growth inhibition of human CNS cancer cells after 48 hrs by SRB assay; settings: Cancer cell lines
Outline: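 Five-log dose range against NCI tumor cell lines, monitoring GI50, TGI and LC50 for each cell line; MG-MID values derived across the panel; 5-fluorouracil positive control.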

[15] = Growth inhibition of human renal cancer cells after 48 hrs by SRB assay; settings: Cancer cell lines; outline: as §2
Cancer cell lines [16] = test: Potency index, ratio of 5-fluorouracil GI50 to compound GI50 for human CNS cancer cells; outline: as §3
Cancer cell lines [17] = test: Potency index, ratio of 5-fluorouracil GI50 to compound GI50 for human colon cancer cells; outline: as §3
[18] = Growth inhibition of human MCF7 cells at 10 uM after 48 hrs by SRB assay relative to control; settings: MCF7, 48 h, read-out: GI; outline: as §1
[19] = Growth inhibition of human leukemia cells after 48 hrs by SRB assay; settings: Leukemia cell; for CC50: read-out: LC50 (the source's name); outline: as §2
[20] = Growth inhibition of human UO31 cells at 10 uM after 48 hrs by SRB assay relative to control; settings: UO-31, 48 h, read-out: GI; outline: as §4
[21] = Growth inhibition of human MALME-3M cells at 10 uM after 48 hrs by SRB assay relative to control; settings: read-out: GI; outline: as §1
Cancer cell lines [22] = test: Potency index, ratio of 5-fluorouracil GI50 to compound GI50 for human ovarian cancer cells; outline: as §3
[23] = Growth inhibition of human MDA-MB-468 cells at 10 uM after 48 hrs by SRB assay relative to control; settings: MDA-MB-468, 48 h, read-out: GI; outline: as §1
[24] = Growth inhibition of human SF295 cells at 10 uM after 48 hrs by SRB assay relative to control; settings: SF-295, 48 h, read-out: GI; outline: as §1
[25] = Growth inhibition of human NCI-H460 cells at 10 uM after 48 hrs by SRB assay relative to control; settings: NCI-H460, 48 h, read-out: GI; outline: as §1
[26] = Growth inhibition of human HOP62 cells at 10 uM after 48 hrs by SRB assay relative to control; settings: HOP-62, 48 h, read-out: GI; outline: as §1
[27] = Growth inhibition of human melanoma cells after 48 hrs by SRB assay; settings: Melanoma cell; outline: as §2
[28] = Growth inhibition of human ACHN cells at 10 uM after 48 hrs by SRB assay relative to control; settings: read-out: GI; outline: as §1
[29] = Growth inhibition of human UACC62 cells at 10 uM after 48 hrs by SRB assay relative to control; settings: UACC-62, 48 h, read-out: GI; outline: as §4
[30] = Growth inhibition of human RXF393 cells at 10 uM after 48 hrs by SRB assay relative to control; settings: RXF 393, 48 h, read-out: GI; outline: as §1
[31] = Growth inhibition of human UACC257 cells at 10 uM after 48 hrs by SRB assay relative to control; settings: UACC-257, 48 h, read-out: GI; outline: as §4
[32] = Growth inhibition of human U251 cells at 10 uM after 48 hrs by SRB assay relative to control; settings: U-251, 48 h, read-out: GI; outline: as §4
[33] = Growth inhibition of human NCI-322M cells at 10 uM after 48 hrs by SRB assay relative to control; settings: read-out: GI; outline: as §1
[34] = Growth inhibition of human T47D cells at 10 uM after 48 hrs by SRB assay relative to control; settings: read-out: GI; outline: as §4
[35] = Growth inhibition of human RPMI8226 cells at 10 uM after 48 hrs by SRB assay relative to control; settings: RPMI-8226, 48 h, read-out: GI; outline: as §1
[36] = Growth inhibition of human HL-60(TB) cells at 10 uM after 48 hrs by SRB assay relative to control; settings: HL-60, 48 h, read-out: GI
Outline: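 NCI disease-oriented human tumour cell line screen: primary single-dose assay at 10 μM across the full 60-cell-line panel spanning nine tumour subpanels.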

COc1ccc(-n2c(SCc3cc(OC)c(OC)c(OC)c3)nc3ccc(C)cc3c2=O)c(OC)c1
inhibition of growth at 10 µM [1]: 88.8% | GI50 [2]: 5.1 µM | LC50 (50% lethal concentration) [2]: > 100 µM | TGI [2]: 86.7 µM | RatioGI50 (Cancer cell lines [3]): 2 - 10 | inhibition of growth at 10 µM [4]: 54.5% | inhibition of growth at 10 µM [5]: 68.4% | inhibition of growth at 10 µM [6]: 91.3% | GI50 [7]: 4.1 µM | LC50 [7]: > 100 µM | TGI [7]: 84.9 µM | inhibition of growth at 10 µM [8]: 92.3% | RatioGI50 (Melanoma cell): 2 - 10 | inhibition of growth at 10 µM [9]: 81.1% | inhibition of growth at 10 µM [10]: 70.4% | inhibition of growth at 10 µM [11]: 86.7% | inhibition of growth at 10 µM [12]: 77.3% | inhibition of growth at 10 µM [13]: 88.7% | GI50 [14]: 9.6 µM | LC50 (lethal concentration, 50% net cell kill) [14]: > 100 µM | TGI [14]: 84.6 µM | GI50 [15]: 15.4 µM | LC50 [15]: > 100 µM | TGI [15]: 92.5 µM | RatioGI50 (Cancer cell lines [16]): 2 - 10 | RatioGI50 (Cancer cell lines [17]): 2 - 10 | inhibition of growth at 10 µM [18]: 84.6% | GI50 [19]: 2.5 µM | TGI [19]: 56.2 µM | CC50 [19]: > 100 µM | inhibition of growth at 10 µM [20]: 81.8% | inhibition of growth at 10 µM [21]: 74.5% | RatioGI50 (Cancer cell lines [22]): 2 - 10 | inhibition of growth at 10 µM [23]: 83% | inhibition of growth at 10 µM [24]: 93.7% | inhibition of growth at 10 µM [25]: 95.4% | inhibition of growth at 10 µM [26]: 52.6% | GI50 [27]: 4.2 µM | LC50 [27]: 89.9 µM | TGI [27]: 77.4 µM | inhibition of growth at 10 µM [28]: 55.1% | inhibition of growth at 10 µM [29]: 75.6% | inhibition of growth at 10 µM [30]: 80.4% | inhibition of growth at 10 µM [31]: < 10% | inhibition of growth at 10 µM [32]: 75.2% | inhibition of growth at 10 µM [33]: 72% | inhibition of growth at 10 µM [34]: 66.9%

COc1ccccc1-n1c(SCc2cc(OC)c(OC)c(OC)c2)nc2ccc(Cl)cc2c1=O
inhibition of growth at 10 µM [1]: 84.1% | GI50 [2]: 6.7 µM | LC50 (50% lethal concentration) [2]: > 100 µM | TGI [2]: 87.9 µM | RatioGI50 (Cancer cell lines [3]): 2 - 10 | inhibition of growth at 10 µM [4]: 43.2% | inhibition of growth at 10 µM [5]: 66.8% | inhibition of growth at 10 µM [35]: 82.6% | inhibition of growth at 10 µM [6]: 80.4% | GI50 [7]: 3.5 µM | LC50 [7]: > 100 µM | TGI [7]: 84.8 µM | inhibition of growth at 10 µM [8]: 84% | RatioGI50 (Melanoma cell): 2 - 10 | inhibition of growth at 10 µM [9]: 68.9% | inhibition of growth at 10 µM [10]: 49% | inhibition of growth at 10 µM [11]: 57.4% | inhibition of growth at 10 µM [12]: 57.1% | inhibition of growth at 10 µM [13]: 84.7% | GI50 [14]: 7.9 µM | LC50 (lethal concentration, 50% net cell kill) [14]: > 100 µM | TGI [14]: 63.1 µM | GI50 [15]: 10.6 µM | LC50 [15]: > 100 µM | TGI [15]: 93.5 µM | RatioGI50 (Cancer cell lines [16]): 2 - 10 | RatioGI50 (Cancer cell lines [17]): 2 - 10 | inhibition of growth at 10 µM [18]: 84.4% | GI50 [19]: 2.4 µM | TGI [19]: 86.5 µM | CC50 [19]: > 100 µM | inhibition of growth at 10 µM [20]: 57.4% | inhibition of growth at 10 µM [21]: 67.1% | RatioGI50 (Cancer cell lines [22]): 2 - 10 | inhibition of growth at 10 µM [23]: 84.4% | inhibition of growth at 10 µM [24]: 68.2% | inhibition of growth at 10 µM [25]: 89.2% | inhibition of growth at 10 µM [26]: 48.2% | GI50 [27]: 4.2 µM | LC50 [27]: > 100 µM | TGI [27]: 91.7 µM | inhibition of growth at 10 µM [28]: 55.8% | inhibition of growth at 10 µM [29]: 65.7% | inhibition of growth at 10 µM [30]: 38.5% | inhibition of growth at 10 µM [31]: < 10% | inhibition of growth at 10 µM [32]: 74.5% | inhibition of growth at 10 µM [33]: 44.9% | inhibition of growth at 10 µM [34]: 56.1%

COc1cc(CSc2nc3ccc(Cl)cc3c(=O)n2-c2ccccc2)cc(OC)c1OC
inhibition of growth at 10 µM [1]: < 10% | inhibition of growth at 10 µM [4]: 20% | inhibition of growth at 10 µM [5]: 20.7% | inhibition of growth at 10 µM [35]: < 10% | inhibition of growth at 10 µM [6]: 26.8% | inhibition of growth at 10 µM [8]: 54.4% | inhibition of growth at 10 µM [9]: 26.1% | inhibition of growth at 10 µM [10]: 10.7% | inhibition of growth at 10 µM [11]: 26.1% | inhibition of growth at 10 µM [36]: < 10% | inhibition of growth at 10 µM [12]: 11.1% | inhibition of growth at 10 µM [13]: 30.3% | inhibition of growth at 10 µM [18]: 23.1% | inhibition of growth at 10 µM [20]: 52.2% | inhibition of growth at 10 µM [21]: 23.5% | inhibition of growth at 10 µM [23]: 42.7% | inhibition of growth at 10 µM [24]: 15.8% | inhibition of growth at 10 µM [25]: < 10% | inhibition of growth at 10 µM [26]: 28% | inhibition of growth at 10 µM [28]: 21.1% | inhibition of growth at 10 µM [29]: 35.9% | inhibition of growth at 10 µM [30]: 31.1% | inhibition of growth at 10 µM [31]: 10.3% | inhibition of growth at 10 µM [32]: 11.4% | inhibition of growth at 10 µM [33]: 14.3% | inhibition of growth at 10 µM [34]: 29.1%
